SMILES strings stand for the structures. The source made the active and inactive calls. No cut-off for these calls is given here.

The test system of experiment [1] is THP-1. The experiment in a line: Antiinflammatory activity in human THP1 cells assessed as inhibition of LPS-induced TNFalpha release at 10 uM by ELISA. The class given is functional. The method in brief: (§1)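 THP-1 monocytes differentiated to macrophages over 72 h with conditioned medium from cells given 200 ng/mL PMA for 24 h, washed, and rested 24 h. Cells pretreated with compound (0.01–10 uM) for 1 h at 37 °C, then stimulated with 100 ng/mL LPS for 24 h. TNF-α release measured, mean ± SD of duplicates.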
For orientation: An ELISA detects its analyte on a solid surface through an enzyme-linked reagent.

Experiment [2] relates to THP-1. The experiment in a line: Antiinflammatory activity in human THP1 cells assessed as inhibition of LPS-induced TNFalpha release at 1 uM by ELISA. The class given is functional. Put shortly: as §1
In experiment [3] the target is T1, Prostaglandin G/H synthase 1 (Mus musculus, UniProt P22437).
T1 sequence (P22437 whole entry): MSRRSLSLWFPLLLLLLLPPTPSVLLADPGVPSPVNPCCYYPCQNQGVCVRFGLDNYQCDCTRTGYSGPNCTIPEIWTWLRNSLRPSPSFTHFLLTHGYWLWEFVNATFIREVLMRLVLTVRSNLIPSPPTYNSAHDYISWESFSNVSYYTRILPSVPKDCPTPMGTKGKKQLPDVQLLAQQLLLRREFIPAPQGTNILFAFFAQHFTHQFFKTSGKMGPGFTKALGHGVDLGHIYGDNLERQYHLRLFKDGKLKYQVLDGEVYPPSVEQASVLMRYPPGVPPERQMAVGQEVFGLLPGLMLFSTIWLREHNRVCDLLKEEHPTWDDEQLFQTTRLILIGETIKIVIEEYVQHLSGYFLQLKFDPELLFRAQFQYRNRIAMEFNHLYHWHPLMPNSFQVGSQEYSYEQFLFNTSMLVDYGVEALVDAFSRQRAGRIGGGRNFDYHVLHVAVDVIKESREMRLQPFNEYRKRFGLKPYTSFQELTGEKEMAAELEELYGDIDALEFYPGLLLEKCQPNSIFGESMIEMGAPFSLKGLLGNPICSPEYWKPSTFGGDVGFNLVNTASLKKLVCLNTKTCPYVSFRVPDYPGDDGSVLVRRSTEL
Put plainly: Inhibition of COX1 in mouse RAW264.7 cells by enzyme immunoassay. The class given is cell-based. The method in brief:
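RAW 264.7 cells (5×10^5/well) grown overnight in DMEM with 10% FBS, then washed with PBS. Cells were not LPS-stimulated. Serum-free, phenol red-free DMEM; compound pretreatment 1 h at 37 °C, then 30 µM arachidonic acid for 30 min at 37 °C. PGE2 in the medium measured by EIA.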

For experiment [4], the system named is THP-1. The experiment in a line: Antiinflammatory activity in human THP1 cells assessed as inhibition of LPS-induced TNFalpha release by ELISA. Format: functional, cell-based. The method in brief: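 Differentiated THP-1 macrophages were used. They were made by 72 h culture in conditioned medium from THP-1 cells treated with 200 ng/mL PMA for 24 h, washed and rested 24 h. Cells were preincubated with compounds at 0.01, 0.1, 1 and 10 µM for 1 h at 37 °C, then stimulated with 100 ng/mL LPS for 24 h. Duplicate determinations, mean ± SD.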

Experiment [5] addresses T2, Prostaglandin G/H synthase 2 (Mus musculus, UniProt Q05769).
T2 sequence (Q05769 whole entry): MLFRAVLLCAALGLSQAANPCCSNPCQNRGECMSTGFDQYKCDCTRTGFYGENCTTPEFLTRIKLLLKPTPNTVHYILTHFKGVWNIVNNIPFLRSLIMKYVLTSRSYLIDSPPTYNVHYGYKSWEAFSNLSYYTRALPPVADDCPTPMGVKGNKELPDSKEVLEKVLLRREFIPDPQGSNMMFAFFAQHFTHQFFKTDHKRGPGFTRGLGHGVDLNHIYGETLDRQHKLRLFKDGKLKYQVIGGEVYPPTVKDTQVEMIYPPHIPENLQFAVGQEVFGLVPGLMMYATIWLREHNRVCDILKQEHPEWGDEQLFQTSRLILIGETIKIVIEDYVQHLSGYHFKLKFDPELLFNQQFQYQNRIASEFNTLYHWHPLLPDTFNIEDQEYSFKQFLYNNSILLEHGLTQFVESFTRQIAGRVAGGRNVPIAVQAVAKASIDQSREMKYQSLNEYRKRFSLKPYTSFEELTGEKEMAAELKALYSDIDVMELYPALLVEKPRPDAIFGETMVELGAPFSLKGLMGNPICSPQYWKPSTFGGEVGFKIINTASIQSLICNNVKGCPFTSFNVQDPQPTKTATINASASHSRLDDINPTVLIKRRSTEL
The experiment in a line: Inhibition of COX2 in mouse RAW264.7 cells by enzyme immunoassay.

The target in experiment [6] is T3, Prostaglandin G/H synthase 1 (Homo sapiens, UniProt P23219). Put plainly: Inhibition of human recombinant COX1 in human platelets by enzyme immunoassay. The method in brief: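 Source was washed human platelets (5×10^7 cells/mL) in modified HEPES buffer, pH 7.4. Compounds were preincubated 15 min at 37 °C, then 100 µM arachidonic acid was added for 15 min at 37 °C. The reaction was stopped with 1 N HCl. COX-1 activity was read as PGE2 by EIA.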
T3 sequence (P23219 whole entry): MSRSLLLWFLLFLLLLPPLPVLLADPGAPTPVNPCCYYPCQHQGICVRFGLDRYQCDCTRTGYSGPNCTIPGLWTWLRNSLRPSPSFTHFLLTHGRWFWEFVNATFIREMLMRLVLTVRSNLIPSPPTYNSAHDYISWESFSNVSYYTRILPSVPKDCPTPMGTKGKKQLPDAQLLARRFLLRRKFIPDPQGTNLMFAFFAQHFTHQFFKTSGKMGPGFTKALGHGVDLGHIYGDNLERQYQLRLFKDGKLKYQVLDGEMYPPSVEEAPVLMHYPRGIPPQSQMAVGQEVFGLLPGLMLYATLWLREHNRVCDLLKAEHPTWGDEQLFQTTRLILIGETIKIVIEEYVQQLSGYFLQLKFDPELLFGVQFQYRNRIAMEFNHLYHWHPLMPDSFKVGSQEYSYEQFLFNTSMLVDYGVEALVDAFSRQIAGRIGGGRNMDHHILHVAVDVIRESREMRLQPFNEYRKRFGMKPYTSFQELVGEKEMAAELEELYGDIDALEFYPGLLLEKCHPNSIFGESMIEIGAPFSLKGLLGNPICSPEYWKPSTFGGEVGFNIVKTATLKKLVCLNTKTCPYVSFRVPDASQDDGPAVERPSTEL

Experiment [7] has as its target T4, Prostaglandin G/H synthase 2 (Homo sapiens, UniProt P35354).
T4 sequence (P35354 whole entry): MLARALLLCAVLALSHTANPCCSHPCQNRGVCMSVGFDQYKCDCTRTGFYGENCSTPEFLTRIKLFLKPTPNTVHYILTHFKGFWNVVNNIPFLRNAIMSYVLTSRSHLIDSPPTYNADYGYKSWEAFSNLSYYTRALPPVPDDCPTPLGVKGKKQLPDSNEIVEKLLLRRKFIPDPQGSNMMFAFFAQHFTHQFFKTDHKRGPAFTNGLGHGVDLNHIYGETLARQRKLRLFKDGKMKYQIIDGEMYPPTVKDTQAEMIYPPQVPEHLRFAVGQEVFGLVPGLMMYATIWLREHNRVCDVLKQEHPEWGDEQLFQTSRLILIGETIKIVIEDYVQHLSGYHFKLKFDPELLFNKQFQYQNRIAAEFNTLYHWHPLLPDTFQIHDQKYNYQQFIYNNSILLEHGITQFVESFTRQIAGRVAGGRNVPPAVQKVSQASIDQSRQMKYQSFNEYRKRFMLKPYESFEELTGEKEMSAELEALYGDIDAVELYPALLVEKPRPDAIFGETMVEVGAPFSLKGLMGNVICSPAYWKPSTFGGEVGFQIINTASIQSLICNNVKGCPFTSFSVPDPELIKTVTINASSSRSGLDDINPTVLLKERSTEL
The experiment in a line: Inhibition of human recombinant COX2 expressed in insect Sf9 cells by enzyme immunoassay.

In experiment [8] the target is Mitogen-activated protein kinase 14 (Homo sapiens) (UniProt Q16539). Put plainly: Inhibition of p38alpha MAPK at 10 uM.
Chain of Mitogen-activated protein kinase 14 (Homo sapiens) (Q16539 whole entry): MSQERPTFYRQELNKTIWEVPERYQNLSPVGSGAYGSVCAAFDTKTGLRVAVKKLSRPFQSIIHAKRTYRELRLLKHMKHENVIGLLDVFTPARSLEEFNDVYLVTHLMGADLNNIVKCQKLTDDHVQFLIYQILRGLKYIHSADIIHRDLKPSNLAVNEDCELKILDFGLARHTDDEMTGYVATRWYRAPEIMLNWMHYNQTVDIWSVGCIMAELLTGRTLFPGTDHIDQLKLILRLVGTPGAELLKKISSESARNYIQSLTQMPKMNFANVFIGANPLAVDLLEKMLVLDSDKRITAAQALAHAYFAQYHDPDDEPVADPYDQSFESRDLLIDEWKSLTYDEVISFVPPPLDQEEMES
For experiment [9], the target named is T5, Polyunsaturated fatty acid 5-lipoxygenase (Homo sapiens, UniProt P09917).
T5 sequence (P09917 whole entry): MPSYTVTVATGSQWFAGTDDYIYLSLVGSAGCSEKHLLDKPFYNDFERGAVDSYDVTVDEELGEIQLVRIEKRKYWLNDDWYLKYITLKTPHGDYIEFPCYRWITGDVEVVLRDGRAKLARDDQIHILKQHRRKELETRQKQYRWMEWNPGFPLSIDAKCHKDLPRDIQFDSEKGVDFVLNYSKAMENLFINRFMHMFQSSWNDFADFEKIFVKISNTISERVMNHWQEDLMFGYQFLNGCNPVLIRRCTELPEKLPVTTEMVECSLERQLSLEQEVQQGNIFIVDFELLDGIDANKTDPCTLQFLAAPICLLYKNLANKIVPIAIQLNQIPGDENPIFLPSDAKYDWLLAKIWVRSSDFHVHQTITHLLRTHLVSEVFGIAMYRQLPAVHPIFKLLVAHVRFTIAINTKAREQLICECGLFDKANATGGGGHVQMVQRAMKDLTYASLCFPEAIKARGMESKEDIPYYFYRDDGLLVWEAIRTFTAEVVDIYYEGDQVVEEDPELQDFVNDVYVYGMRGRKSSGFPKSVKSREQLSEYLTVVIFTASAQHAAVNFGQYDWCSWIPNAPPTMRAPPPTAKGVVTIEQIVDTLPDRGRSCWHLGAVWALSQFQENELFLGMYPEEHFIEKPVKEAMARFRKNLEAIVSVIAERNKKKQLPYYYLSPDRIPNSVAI
The experiment in a line: Inhibition of LOX5 in human PMBL by enzyme immunoassay. The method in brief:
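Human peripheral blood mononuclear leukocytes (5×10^6 cells/mL) in HBSS pH 7.4, preincubated with compound 15 min at 37 °C. Stimulated with 30 µM A23187 for 15 min at 37 °C, stopped with 1 N HCl, neutralized with NaOH and centrifuged. Supernatant LTB4 measured by EIA.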

Experiment [10] concerns the target T6, Prostaglandin G/H synthase 2 (Homo sapiens) (UniProt P35354).
T6 sequence (whole entry): T4 sequence (P35354 whole entry)
The conditions noted are these: THP-1, at 10 µM.

For experiment [11], the target named is T6, Prostaglandin G/H synthase 2 (Homo sapiens). Put plainly: Inhibition of human recombinant COX2 expressed in insect Sf9 cells at 10 uM by enzyme immunoassay.
Experiment [12] has as its target T3, Prostaglandin G/H synthase 1. Put plainly: Inhibition of human recombinant COX1 in human platelets at 10 uM by enzyme immunoassay. Put shortly: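 Washed human platelets (5×10^7 cells/mL) in modified HEPES buffer pH 7.4, preincubated with compound 15 min at 37 °C. Reaction started with 100 µM arachidonic acid, run 15 min at 37 °C, stopped with 1 N HCl. PGE2 quantified by EIA.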

Consider `Cc1ccc(-c2cc(C(F)(F)F)nn2-c2ccc(S(N)(=O)=O)cc2)cc1`, for which the outcome with THP-1 [1] was inactive.
For the compound `C[C@@H]1C[C@H]2[C@@H]3CCC4=CC(=O)C=C[C@]4(C)[C@@]3(F)[C@@H](O)C[C@]2(C)[C@@]1(O)C(=O)CO` [DEXAMETHASONE], the inhibition at 1 µM with THP-1 [2] is 89%.
The compound `COc1ccc2c(c1)c(CC(=O)NCCc1ccccc1)c(C)n2C(=O)c1ccc(Cl)cc1` showed a 50% inhibitory concentration (IC50) in experiment [3] of 56700 nM.
In the case of `O=[N+]([O-])c1ccc2c(c1)S(=O)(=O)N=S2c1ccc(Br)cc1` (stereo unspecified), the concentration for half-maximal inhibition (IC50) amounted to 440 nM in the experiment on THP-1 [4]; 4400 nM in [5]; 2100 nM in experiment [3]; 6700 nM in experiment [6]; 1700 nM in [7]; 1220 nM in experiment [9]. Moreover, the inhibition at 10 µM in the experiment on THP-1 [1] worked out at 92%. The inhibition entry in experiment [8] is “inactive”. The inhibition in experiment [10] came out at 77%.
On to `O=[N+]([O-])c1ccc2c(c1)S(c1ccc(Br)cc1)=NS2(=O)=O` (stereo unspecified), for which the values for the half-maximal inhibitory concentration (IC50) in experiment [5], in [3] and in experiment [9] were 18100 nM, 1500 nM and 470 nM, respectively. The results for the inhibition in [11] and in [12] were 23% and 39%, respectively. The result in the experiment on THP-1 [1] was inactive.
Compound `CS(=O)(=O)Nc1ccc([N+](=O)[O-])cc1OC1CCCCC1` [NS-398] returned a concentration for half-maximal inhibition (IC50) in experiment [3] of 63700 nM.
Turning to `NS(=O)(=O)c1ccc2c(c1)S(c1ccc(Br)cc1)=NS2(=O)=O` (stereo unspecified), the inhibition in experiment [11] turned out to be 27%; in [12], 17%.

A word on the inhibition: it is the share of the control response that was lost under treatment. The IC50 is the concentration needed to halve the response being measured.

The values above are taken from ChEMBL document CHEMBL1159122 (Bioorg Med Chem, 2010).
